ALP activity data for three compounds are collected here from ChEMBL document CHEMBL1132592, “Synthesis of novel 2-benzothiopyran and 3-benzothiepin derivatives and their stimulatory effect on bone formation” (J Med Chem, 1999).

The target of test [1] is T1, Alkaline phosphatase, tissue-nonspecific isozyme (Rattus norvegicus) (UniProt P08289).
T1 sequence (whole entry): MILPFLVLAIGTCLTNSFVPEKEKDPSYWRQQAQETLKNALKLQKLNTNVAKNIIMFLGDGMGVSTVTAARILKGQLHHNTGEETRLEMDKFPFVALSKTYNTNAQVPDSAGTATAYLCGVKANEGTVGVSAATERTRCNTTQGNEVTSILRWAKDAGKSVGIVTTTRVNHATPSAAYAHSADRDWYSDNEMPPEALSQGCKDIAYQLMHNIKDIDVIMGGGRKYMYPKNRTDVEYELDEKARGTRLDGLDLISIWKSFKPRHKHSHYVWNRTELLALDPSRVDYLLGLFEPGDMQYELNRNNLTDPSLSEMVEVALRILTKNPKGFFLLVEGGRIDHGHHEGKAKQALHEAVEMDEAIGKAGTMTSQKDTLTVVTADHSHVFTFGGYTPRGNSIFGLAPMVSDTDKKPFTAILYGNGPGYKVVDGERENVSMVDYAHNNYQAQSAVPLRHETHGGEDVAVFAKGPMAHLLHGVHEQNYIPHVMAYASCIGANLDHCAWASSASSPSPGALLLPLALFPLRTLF
Nature of the test: Effect of 10E-7 M compound on alkaline phosphatase activity in culture of rat bone marrow stromal cells. A digest of the protocol: (§1)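 Femoral marrow stromal cells from 7-week-old male Sprague-Dawley rats. Primary culture 1 week in α-MEM (10 mM HEPES pH 7.0, 15% FBS, 2 mM glutamine, 50 μg/mL ascorbate, 10 mM β-glycerophosphate, 10^-7 M dexamethasone), 37 °C, 5% CO2. Subcultured at 4 × 10^4 cells/well; compound (10 mM stock in EtOH-DMSO 1:1 or DMF) from day 1 to day 10-14, medium changed every other day. Lysate ALP (Lowry method) in nmol/min/well; mean ± SE, n = 5–10.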

The target of test [2] is T1, Alkaline phosphatase, tissue-nonspecific isozyme (Rattus norvegicus). Put plainly: Effect of 10E-6 M compound on alkaline phosphatase activity in culture of rat bone marrow stromal cells. A digest of the protocol: as §1
The target is the same in test [3]. Put plainly: Effect of 10E-5 M compound on alkaline phosphatase activity in culture of rat bone marrow stromal cells. The format is tissue-based. A digest of the protocol:
as §1

For test [4], the target named is T2, Alkaline phosphatase, tissue-nonspecific isozyme (Mus musculus) (UniProt P09242).
T2 sequence (whole entry): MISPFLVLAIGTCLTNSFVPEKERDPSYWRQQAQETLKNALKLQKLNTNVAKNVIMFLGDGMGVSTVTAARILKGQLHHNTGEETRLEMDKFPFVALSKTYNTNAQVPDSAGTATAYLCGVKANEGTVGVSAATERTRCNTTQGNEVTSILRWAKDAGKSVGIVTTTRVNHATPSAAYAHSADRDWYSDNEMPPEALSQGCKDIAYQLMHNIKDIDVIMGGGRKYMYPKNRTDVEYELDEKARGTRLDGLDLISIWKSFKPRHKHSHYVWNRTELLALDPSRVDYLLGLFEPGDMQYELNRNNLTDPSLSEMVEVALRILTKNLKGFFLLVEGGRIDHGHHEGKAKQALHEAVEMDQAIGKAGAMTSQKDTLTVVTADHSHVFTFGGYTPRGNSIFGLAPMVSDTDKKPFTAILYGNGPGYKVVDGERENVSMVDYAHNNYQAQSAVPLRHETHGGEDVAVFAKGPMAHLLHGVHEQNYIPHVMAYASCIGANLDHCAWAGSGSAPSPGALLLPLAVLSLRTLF
Nature of the test: Alkaline phosphatase stimulatory activity of 10E-5 M compound in culture of MC3T3-E1 in absence of BMP. A digest of the protocol:
(§2)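 Mouse osteoblastic MC3T3-E1 cells, 3000 cells/well, grown 3 days in α-MEM with 10% FBS, then switched to α-MEM with 1% FBS plus compound, with or without recombinant Xenopus BMP-4/7 heterodimer (3 ng/mL), for 3 more days. ALP in lysate supernatant read as absorbance at 405 nm; mean ± SE, n = 6; Dunnett's test vs matching control.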

The target of test [5] is T2, Alkaline phosphatase, tissue-nonspecific isozyme (Mus musculus). Put plainly: Alkaline phosphatase stimulatory activity of 10E-5 M compound in culture of MC3T3-E1 in presence of 3 ng/mL of BMP. A digest of the protocol: as §2
Test [6] has the same target. Nature of the test: Alkaline phosphatase stimulatory activity of 10E-6 M compound in culture of MC3T3-E1 in presence of 3 ng/mL of BMP. A digest of the protocol: as §2
Test [7] has the same target. Put plainly: Alkaline phosphatase stimulatory activity of 10E-6 M compound in culture of MC3T3-E1 in absence of BMP. A digest of the protocol: as §2
In test [8] the target is T1, Alkaline phosphatase, tissue-nonspecific isozyme (Rattus norvegicus). Put plainly: Effect on alkaline phosphatase activity compared to control in culture of rat bone marrow stromal cells, 10E-5 M concentration. In kind it is tissue-based. A digest of the protocol: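 Rat femoral marrow stromal cells subcultured at 4 × 10^4 cells/well in α-MEM with 15% FBS, ascorbate, 10 mM β-glycerophosphate and 10^-7 M dexamethasone. Compound added day 1 to day 10-14, medium refreshed every other day. Lysate ALP (Lowry method) given as fold of control; n = 5–10; Student's t-test.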

With `CCOP(=O)(Cc1ccc(NC(=O)[C@@H]2Cc3cc4c(cc3C(=O)[C@@H](C)S2)OCO4)cc1)OCC`, the ALP activity amounted to 166 in test [1]; 160 in test [2]; 566 in test [3]; 0.115 in test [4]; 0.131 in test [5].

In the case of `CCOP(=O)(Cc1ccc(NC(=O)C2Cc3cc4c(cc3C(=O)C(C)S2)OCO4)cc1)OCC` (racemic), the ALP activity in test [1] was determined as 185; in test [2], 411; in test [3], 1210; in test [6] it was 0.162; in test [4] it was 0.178; in test [7], 0.133. Also, the ALP activity in test [5] was 0.221.

In the case of `CCOP(=O)(Cc1ccc(NC(=O)[C@H]2Cc3cc4c(cc3C(=O)[C@H](C)S2)OCO4)cc1)OCC`, the ALP activity in test [1] is 192; in test [8], 5.5; in test [2] it was 682; in test [3], 1640; in test [6], 0.191; in test [4] it was 0.195. The ALP activity in test [7] is 0.154; in test [5] it was 0.284.
